Screening results deposited in PubChem BioAssay by several laboratories.
Compounds with a hit are over-represented: about 6.7% of the library has one in this group of screens.
CSC inhib: cancer stem cell viability inhibitors, primary screen, luminescence; cancer stem cell-like cells viability; 300,000 tested, 1.1% active; AID 2717, 2010; inhibition, % at 7.5 µM; in the data active means inhibition above about 75%; inconclusive means no clear call, values can overlap the other calls; tested in HMLE shEcad cells
Beta cell apopt: inhibitors of cytokine-induced beta cell apoptosis, primary screen, luminescence; INS-1E cytokine-induced death, ATP luminescence, 48 h; percent of positive-control rescue, neutral wells zero; protection from apoptosis, % (concentration not given with the values); 300,000 tested, 0.8% active;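 active means Every replicate reaches about 75%, or at least half do and their mean reaches it too, limit read from the data; inconclusive means At least half of replicates reach the limit but their mean does not; inactive means Under half of replicates reach the limit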;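 further: 0% = cytokine-treated negative control wells and 100% = positive control rescue; higher means more ATP so stronger rescue from cytokine killing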
T cruzi inh: inhibitors of intracellular T. cruzi growth, primary screen, luminescence, NIH3T3 host cells | T. cruzi beta-gal in NIH3T3, 90 h | inhibition, % (test concentration not listed) | 300,000 tested, 1.4% active | AID 1885, 2009;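 active means mean inhibition across valid replicates above about 55%, limit read from the data; inconclusive means mean below that limit but half or more replicates reach it; inactive means mean below it, under half of replicates reach it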;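 further: signal also drops with host cell toxicity which is not excluded here; 0% = plate median of DMSO wells and 100% = zero luminescence signal; higher percent means less beta-gal luminescence so fewer parasites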
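Assay system: NIH/3T3 host cells with β-galactosidase reporter T. cruzi; input: 5,000 host fibroblasts per well; compound: single 50 nL compound addition per well in DMSO; timing: ≥90 h infection period, 3 h prior cell attachment; measured by: GalScreen β-gal luminescence, detergent lysis, 60 min; evaluation: percent inhibition of parasite-derived β-gal signal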
CHOP inhibitor: inhibitors of CHOP promoter induction, primary screen, cell-based, unfolded protein response, luciferase reporter | inhibition, % at 10 µM | CHO-K1 CHOP-promoter luciferase, tunicamycin-induced, 15-18 h | 220,000 tested, 3.8% active;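 active means compounds that reduced the stress-induced luciferase reporter signal by more than about 70% of percent inhibition, limit read from the data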;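 further: 0% = tunicamycin plus vehicle and 100% = wells without tunicamycin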
NR3A LBD binder: binders of NR3A ligand-binding domain, primary screen, biophysical, differential scanning fluorimetry, uHTS. Glutamate receptor ionotropic, NMDA 3A (GRIN3A) ligand-binding domain. NR3A LBD differential scanning fluorimetry, Tm shift; 0% = protein alone, 100% = glycine-bound protein. Tm shift relative to glycine control, % at 25 µM. 340,000 tested, 2.5% active. AID 1259313, 2017;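 active means melting temperature shift of at least 10% of the positive control shift, at one fixed dose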
PREPL inhibitor: PREPL enzyme inhibitors, primary screen, biochemical, fluorescence polarization | 320,000 tested, 0.68% active | recombinant PREPL, fluorescence polarization activity-based probe | inhibition, % at 5.96 µM | Prolyl endopeptidase-like (Homo sapiens), Q4J6C6; in the data active means inhibition above about 43%;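 further: 0% = enzyme with DMSO and 100% = wells lacking enzyme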
Target sequence (Q4J6C6 whole entry, looked up): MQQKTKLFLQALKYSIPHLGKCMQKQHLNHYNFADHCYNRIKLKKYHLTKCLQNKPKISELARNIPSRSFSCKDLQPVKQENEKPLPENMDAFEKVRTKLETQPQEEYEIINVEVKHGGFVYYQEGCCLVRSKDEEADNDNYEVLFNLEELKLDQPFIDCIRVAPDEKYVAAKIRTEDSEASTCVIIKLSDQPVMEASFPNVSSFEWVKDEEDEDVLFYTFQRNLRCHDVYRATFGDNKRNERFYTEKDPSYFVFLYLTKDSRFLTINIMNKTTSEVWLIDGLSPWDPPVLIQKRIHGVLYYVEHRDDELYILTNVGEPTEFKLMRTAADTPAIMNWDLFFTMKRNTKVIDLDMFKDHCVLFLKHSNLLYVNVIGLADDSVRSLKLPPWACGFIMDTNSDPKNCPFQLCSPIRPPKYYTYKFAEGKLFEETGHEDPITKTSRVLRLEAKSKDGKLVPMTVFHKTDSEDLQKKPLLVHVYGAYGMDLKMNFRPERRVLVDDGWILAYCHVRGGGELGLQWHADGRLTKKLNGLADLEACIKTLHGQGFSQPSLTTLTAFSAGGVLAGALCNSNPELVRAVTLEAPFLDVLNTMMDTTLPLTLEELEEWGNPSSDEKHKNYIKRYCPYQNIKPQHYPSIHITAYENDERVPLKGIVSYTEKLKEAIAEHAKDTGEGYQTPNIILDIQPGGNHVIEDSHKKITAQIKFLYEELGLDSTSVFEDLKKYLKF
The depositor's hits bear a star; ? = inconclusive; nt = no result shown.

SMILES	CSC inhib	Beta cell apopt	T cruzi inh	CHOP inhibitor	NR3A LBD binder	PREPL inhibitor
O=C(Nc1ccc(F)c(Cl)c1)c1ccc2c(c1)OCO2	9	1	-9	nt	-2	2
O=C(Cn1nnc(-c2cccs2)n1)Nc1ccccc1C(F)(F)F	-2	1	-6	60	0	8
Cn1c(-c2ccsc2)c(-c2cccs2)c2cc(Br)ccc21	80*	-14	nt	nt	0	15
CN(C)CCN(C(=O)c1ccc(C(=O)c2ccccc2)cc1)c1nc2cc3c(cc2s1)OCO3	-2	-14	24	nt	11*	13
O=C(Nc1cccc(Cl)c1)c1ccc(NC2=NC3CS(=O)(=O)CC3S2)cc1 (stereo unspecified)	nt	1	-6	nt	-3	2
Cc1ccc(NC(=O)c2ccc(-n3cccn3)c([N+](=O)[O-])c2)cc1C	3	3	16	-11	13*	17
CN(/N=C/c1cc(Cl)cc(Cl)c1O)c1c(Cl)cccc1[N+](=O)[O-]	41	11	-18	21	-4	14
N#C/C(=N\Nc1ccc(F)cc1)C(=O)C1CC1	39	6	-6	-8	0	14
Nc1ccccc1Sc1ccccc1[N+](=O)[O-]	14	-3	2	27	-1	-6
CCOC(=O)c1cc(C#N)c(Oc2ccccc2)nc1-c1ccccc1	16	21	16	-23	13*	2
O=C(NCc1cccs1)C1CCC(CNS(=O)(=O)c2ccc(Br)s2)CC1 (stereo unspecified)	0	-9	3	-4	0	10
COCCN(C(=O)c1cc(-c2ccco2)nc2ccccc12)c1c(N)n(Cc2ccccc2)c(=O)[nH]c1=O	-6	-3	nt	nt	0	14
CN(C)CCCNS(=O)(=O)c1ccc(N2CCN(Cc3ccc4c(c3)OCO4)CC2)c([N+](=O)[O-])c1	10	23	10	nt	0	17
Cc1ccc2nc(-c3ccc(NC(=O)C(C)N4C(=O)c5ccccc5C4=O)cc3)sc2c1 (stereo unspecified)	8	-6	-5	9	16*	-3
Cc1ccc(C(=O)Nc2nc3ccc(S(C)(=O)=O)cc3s2)o1	32	25	-10	-17	1	3
O=C(NCc1nc2ccccc2[nH]1)C1=C[C@@H](C2CCCCC2)C[C@@H](OCc2ccc(CO)cc2)O1	2	106*	38	25	0	-11
CCC(C)(C)NC(=O)C(c1cccn1C)N(C(=O)Cn1nnc2ccccc21)c1ccc(NC(C)=O)cc1 (stereo unspecified)	-9	nt	7	8	-1	-4
Cc1cc(C)c(C#N)c(SCC(=O)OC2CCCCC2)n1	-10	-6	-7	77*	0	5
Cc1cc(C(=O)CN2C(=O)c3ccccc3C2=O)c(C)n1C1CC1	-8	12	9	-41	17*	7
CC(=O)Nc1ccc(S(=O)(=O)N[C@@H](C)C(=O)OCc2ccc(Cl)cc2)cc1	-17	-8	1	54	-2	-1
O=C(Nc1cccnc1)c1ccc([N+](=O)[O-])s1	13	78*	nt	nt	-3	10
COc1ccc2nc(-n3c(O)c(C4=c5ccccc5=NC4=O)[nH]c3=S)sc2c1	111*	10	-4	103*	17*	12
N#Cc1c(N)n(Cc2ccccc2)c(=O)c2cc([N+](=O)[O-])ccc12	13	-6	57*	nt	-3	11
O=C(C1=C[C@H](c2ccc3c(c2)OCO3)C[C@H](OCCCCO)O1)N1CCN(Cc2ccc3c(c2)OCO3)CC1	2	-2	29	-12	1	26
CCOC(=O)c1[nH]nc(-c2cc(CC)c(O)cc2O)c1-c1cscn1	13	5	-1	18	-1	-6
SMILES	CSC inhib	Beta cell apopt	T cruzi inh	CHOP inhibitor	NR3A LBD binder	PREPL inhibitor
Cc1cccc(C(=O)Nc2ccc(C(=O)c3ccccc3)cc2)c1	9	7	9	nt	-2	-3
COc1cc2c(cc1NC(=O)c1cccc(S(=O)(=O)N(C)C)c1)oc1ccccc12	126*	3	47	-16	14*	5
CC(C)COc1ccc(C(=O)Nc2scc(-c3ccc(Cl)cc3Cl)c2C(N)=O)cc1	44	25	55*	-12	0	5
CCSc1nc2sc3c(c2c(=O)[nH]1)CCc1ccccc1-3	-5	0	21	84*	0	11
CCOC(=O)Cc1csc(NC(=S)NC(=O)c2cc(OC)c(OC)c(OC)c2)n1	-5	-11	-6	-13	-1	-10
CCCN1CCc2c(sc(NC(=O)c3ccc(S(=O)(=O)N(C)c4ccccc4)cc3)c2C(=O)NC)C1	78*	8	35	nt	-4	31
COC(=O)c1sc(NC(=O)CSc2nnnn2-c2cccc(OC)c2)nc1C	14	24	19	55	-3	12
Oc1ccc(Cl)cc1Sc1cc(Cl)ccc1O	nt	nt	nt	nt	25*	nt
O=C(NCCc1cccs1)C(c1ccccc1)c1ccccc1	11	-3	-11	nt	-3	4
CCOc1ccc(NC(=O)CSc2nccn(-c3ccc4c(c3)OCCO4)c2=O)cc1	-13	-6	8	nt	1	7
Cc1nc(Nc2cnc(/C=C/c3cc(C(=O)Nc4cccc(C(F)(F)F)c4)ccc3C)cn2)cc(N2CCNCC2)n1	136*	107*	45	nt	-24	20
C=CCOC(=O)N1CCN(c2cccc(C(F)(F)F)c2)CC1	nt	2	11	81*	1	-7
CC(=O)c1nn(-c2cccc(Br)c2)cc1C(=O)c1ccc(Br)cc1	-2	13	-10	78*	-1	4
CCCCc1ccc(NC(=O)C(=O)NCCN2CCN(C(=O)c3ccc([N+](=O)[O-])cc3)CC2)cc1	14	32	23	nt	0	-1
COC(=O)c1c(NC(NC(=O)c2ccccc2)(C(F)(F)F)C(F)(F)F)sc2c1CCN(C)C2	-18	-4	-1	24	0	0
Cc1ccc2[nH]cc(C(=O)CCl)c2c1	13	-81	?	47	38*	3
CCCCCc1ccc(OCCCC[n+]2ccccc2)c(CCCCC)c1	2	87*	49	-21	-4	14
Cc1cccc(C(=O)NC(C(=O)Nc2nc(-c3ccccn3)cs2)C(C)C)c1 (stereo unspecified)	40	38	82*	34	-1	2
CCn1cc([N+](=O)[O-])c(C(=O)N2N=C(c3ccc4ccccc4c3)CC2c2cc(Br)ccc2O)n1 (stereo unspecified)	-3	27	56*	27	6	12
CC(=O)Nc1ccc(C(=O)OCC(=O)c2cccc([N+](=O)[O-])c2)cc1	-2	7	-16	4	0	-6
